The subject of assay [1] is Lactuca sativa. Put plainly: Phytotoxicity against Lactuca sativa cv. Burpee's Iceberg (lettuce) assessed as reduction in chlorophyll content compound treated at 100 uM in darkness after 7 days followed by exposure to white light by spectrophotometry. The format is functional, organism-based. In outline: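 Seedlings were treated in wells with 1% acetone final and kept in foil-wrapped darkness at 26 °C for 7 days. They then received 5 min of white light (80 µmol s⁻¹ m⁻² PAR) and were returned to darkness for 1 h. Ten cotyledon pairs were weighed and extracted in DMSO in the dark. Chlorophyll was read at 645/663 nm and compared with the solvent control.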

Assay [2] deals with Lactuca sativa. Put plainly: Phytotoxicity against Lactuca sativa cv. Burpee's Iceberg (lettuce) assessed as reduction in chlorophyll content at 100 uM after 7 days by spectrophotometry. Type of assay: functional, organism-based. The method in brief:
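Seeds grown in 24-well plates in water with 3% acetone, at 26 °C under continuous light (173 µmol s⁻¹ m⁻²) for 7 days. Cotyledons from three plants per well were weighed and extracted in 2 mL DMSO at 60 °C for 2 h, then diluted with 1 mL more DMSO. A645 and A663 were read and converted to total chlorophyll (20.2A645 + 8.02A663). Values were normalized to cotyledon weight.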

Assay [3] relates to Allium cepa. The assay can be described thus: Phytotoxicity against Allium cepa (onion) assessed as inhibition of mitosis in root tips at 100 uM measured on day 7 of compound treatment by microscopy. The format is functional, organism-based. In outline:
(§1)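 Ten surface-sterilized onion seeds were placed on filter paper in 6-cm dishes with 1 mL of water containing compound (final 0.05% acetone). Controls received water or acetone/water. Dishes were kept at 25 °C under a 16 h photoperiod at 173 µmol s⁻¹ m⁻². On day 7, root tips were fixed (HOAc/EtOH 1:3), hydrolyzed in 5 N HCl for 1 h, and Feulgen-stained with Schiff's reagent for 45 min. At least 1000 cells per slide were scored at 40×.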

For assay [4], the system named is Lemna aequinoctialis. The assay can be described thus: Phytotoxicity against Lemna paucicostata assessed as tissue degradation at 250 uM after 4 to 5 days. The format is functional, organism-based.
Assay [5] deals with Lemna aequinoctialis. The assay can be described thus: Phytotoxicity against Lemna paucicostata assessed as growth inhibition at 100 uM after 4 to 5 days. The format is functional, organism-based. The method in brief:
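Hoagland medium at pH 5.5 was filter-sterilized in 6-well plates, with compound added in acetone or EtOH (1% final). Two three-frond colonies from 4- to 5-day-old stock cultures were placed per well. Total frond area was recorded by image analysis from day 0 to day 7.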

Assay [6] has as its system Agrostis stolonifera. The assay can be described thus: Phytotoxicity against Agrostis stolonifera assessed as mortality at 333 uM after 12 days. The format is functional, organism-based. The method in brief: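 Seeds (10 mg) per well of 24-well plates in 250 µL water containing 3% acetone as final concentration; solvent-only controls. Plates were sealed and incubated at 26 °C under continuous light at 173 µmol s⁻¹ m⁻². Concentrations tested were 10, 33, 100 and 333 µM. Phytotoxicity was scored visually against untreated controls.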

For assay [7], the system named is Lactuca sativa. Put plainly: Phytotoxicity against Lactuca sativa cv. Burpee's Iceberg (lettuce) assessed as unbranched root tips at 10 uM after 7 days by spectrophotometry relative to control. Type of assay: functional, organism-based.
Assay [8] concerns Allium cepa. Put plainly: Phytotoxicity against Allium cepa (onion) assessed as accumulation of cells at metaphase in root tips at 33 uM measured on day 7 of compound treatment by microscopy. Type of assay: functional, organism-based. The method in brief: as §1
Assay [9] deals with Allium cepa. The assay can be described thus: Phytotoxicity against Allium cepa (onion) assessed as accumulation of cells at prophase in root tips at 33 uM measured on day 7 of compound treatment by microscopy. The format is functional, organism-based. The method in brief: as §1
For assay [10], the system named is Lactuca sativa. The assay can be described thus: Phytotoxicity against Lactuca sativa cv. Burpee's Iceberg (lettuce) assessed as blunt root tips at 10 uM after 7 days by spectrophotometry relative to control. The format is functional, organism-based.
In assay [11] the test system is Lactuca sativa. Put plainly: Phytotoxicity against Lactuca sativa cv. Burpee's Iceberg (lettuce) assessed as reduction in radical length at 10 uM after 7 days by spectrophotometry relative to control. Type of assay: functional. More on the design: scale not given: the % may be the effect or the level left. The method in brief: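 Lettuce seeds were set in multiwell plates with test material supplied from acetone in DDI water (3% acetone final). Controls received acetone and water only. Plates were sealed and kept at 26 °C under continuous light at 173 µmol s⁻¹ m⁻² for 7 days. Root lengths, together with plant weight and chlorophyll content, were compared against untreated controls.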

Activity calls are given as the source filed them. The rule behind the calls is not given here.

With `Cn1c(-c2ccc3c(c2)OCO3)cc(=O)c2ccccc21`, the outcome in assay [1] was inactive. In addition, the result in [2], in [4] and in assay [6] was Active. Further, the inhibition entry in assay [3] was “Active”. For the same compound, in assay [5], the “growth inhibition (GI)” value is “Active”.
As for `COc1c2occc2cc2ccc(=O)oc12` [METHOXSALEN], the result in assay [1] was inactive. In addition, the outcome in assay [2], in [7], in assay [8], in assay [9], in assay [6] and in assay [10] was Active. The inhibition result in [3] is “Active”. The Activity in assay [11] is listed as 39%.
`COc1c2ccoc2cc2oc(=O)ccc12`: the outcome in [7], in assay [10] and in assay [11] was inactive. Further, the inhibition result in [3] is “Active”. The result in assay [6] was Active.

The record behind these values is ChEMBL document CHEMBL3044723, “Phytotoxins from the leaves of Ruta graveolens” (2004).
